Assay results of several laboratories.
Lines come from different studies, so protocols differ.

SMILES	host	medium	route	dose	notes	Cmax
NCC(=O)Nc1ccc(-n2nc(C(F)(F)F)cc2-c2ccc3c(ccc4ccccc43)c2)cc1	mouse	plasma	oral	80 mg/kg	single dose	2080 ng/mL
CN[C@H](CC(C)C)C(=O)N[C@H]1C(=O)N[C@@H](CC(N)=O)C(=O)N[C@H]2C(=O)NC3C(=O)N[C@H](C(=O)N[C@H](C(=O)NCCC[N+](C)(C)C)c4cc(O)cc(O)c4-c4cc3ccc4O)[C@H](O)c3ccc(c(Cl)c3)Oc3cc2cc(c3OC2OC(CO)C(O)[C@H](O)[C@@H]2O[C@H]2CC(C)(NCc3ccc(-c4ccc(Cl)cc4)cc3)[C@H](O)[C@H](C)O2)Oc2ccc(cc2Cl)[C@H]1O (stereo partly drawn)	mouse	plasma	intravenous	10 mg/kg	–	14100 ng/mL
CN1CCCCC1Cn1cc(C(=O)c2cc([N+](=O)[O-])ccc2I)c2ccccc21 (racemic)	mouse	plasma	oral	25 mg/kg	–	800 ng/mL
Cc1c(P(=S)(c2ccccc2)c2ccccc2)n2ccccc2[n+]1C/C=C/c1ccccc1.[Br-]	mouse	plasma	intraperitoneal	10 mg/kg	–	1500 nM
COc1ncccc1-c1cnn2ccc(N3CCN(C(=O)OC(C)C)CC3)nc12	mouse	plasma	oral	10 mg/kg	–	5200 nM
CCC[C@@](N)(CO)CCc1ccc(OCCCCCC(C)C)cc1	mouse	plasma	intraperitoneal	10 mg/kg	–	1460 nM
COc1ccc2[nH]cc(CCNc3nccc(Nc4cccc5c4ccn5C)n3)c2c1	mouse	plasma	oral	28.6 mg/kg	–	406 ng/mL
CCCCCCCC(=O)N[C@@H](CCCCN)C(=O)N[C@@H](CCCCN)C(=O)N[C@@H](C)C(=O)N[C@@H](CC(C)C)C(=O)N[C@@H](CCCCN)C(=O)N[C@@H](CC(C)C)C(=O)N[C@@H](C)C(=O)N[C@@H](CCCCN)C(=O)N[C@@H](CCCCN)C(=O)N1CCC[C@H]1C(=O)N[C@@H](CC(C)C)C(=O)N[C@@H](CCCCN)C(=O)N[C@@H](CC(C)C)C(=O)N[C@@H](CC(C)C)C(=O)N[C@@H](CCCCN)C(N)=O	female CD-1 mouse	blood	intravenous	1 mg/kg	single dose	441 ng/mL
C[C@]12CC[C@H](O)CC1=CC[C@@H]1[C@@H]2CC[C@]2(C)C(n3cnc4ccccc43)=CC[C@@H]12.Cl	mouse	plasma	oral	10 mg/kg	–	10.5 ng/mL
N#Cc1c(Oc2cccc(OS(=O)(=O)CCCC(F)(F)F)c2)cccc1C(F)(F)F	mouse	plasma	oral	5 mg/kg	–	172 ng/mL
C[C@]12CC[C@H](n3ccnc3)CC1=CC[C@@H]1[C@@H]2CC[C@]2(C)C(n3cnc4ccccc43)=CC[C@@H]12.Cl	male CD-1 mouse	plasma	oral	10 mg/kg	–	1270 ng/mL
Cc1cc(C)nc(Nc2ncc(C(=O)NCCc3c(C)[nH]c4ccccc34)cn2)c1	C57BL/6 mouse	plasma	intraperitoneal	4.4 mg/kg	–	191 ng/mL
